Among the data in the RNAGym collection of RNA variant scans (doi:10.1126/science.aae0568) are yeast fitness values, retold here.

This sample holds only a part of the variants without activity.

B1: tRNA (parent)
chain: GUUCCGUUGGCGUAAUGGUAACGCGUCUCCCUCCUAAGGAGAAGACUGCGGGUUCGAGUCCCGUACGGAACG

In this data set the parent is B1. Briefly: yeast fitness relative to wild type (ratio to wild type); higher = fitter; tRNA-Arg(CCU), competitive growth, 37 C, YPD. Put shortly: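 The tRNA-Arg(CCU) gene variants were made by chemical synthesis with a 3% per-site mutation rate at 69 sites and inserted at the native genomic locus of Saccharomyces cerevisiae. After pooling, the strains were competed in YPD at 37°C for 24 hours in six parallel replicates. Gene amplicons from the start population and each end population were read by 100-nucleotide paired-end sequencing, and Darwinian fitness relative to wild type was taken from genotype frequency changes. Genotypes needed ≥ 100 starting reads, and estimates < 0.5 were set to 0.5.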
Regarding C29U C55U C66U, the yeast fitness was found to be 0.58.
In the case of C11U A14G G58A A69C, the yeast fitness is no more than 0.5.
The figure for A36C U54G is 0.522; for G17A C34A A70C it is 0.631; for C30G C34A C49G G50A U64A G68C it is no more than 0.5.
As for C27U G39A C46U, the yeast fitness came to 0.918.
As to C24A C29G A45G U54A, the yeast fitness was no more than 0.5.
Take C11G U13G G56A A69C: the yeast fitness was no more than 0.5.
The figure for G25A A42U A43C G44A is 0.764; for G39C U53A C62A G68C it is no more than 0.5; for U2C U16C C27G it is 0.669.
On to C5G A37U C49G, for which the yeast fitness is no more than 0.5.
Take A14C C22A U59G C62G: the yeast fitness is no more than 0.5.
In the case of C5G U13C A43G G50C, the yeast fitness came to 0.566.
The figure for C5G C34U G44C U47G is no more than 0.5; for C33U C34A A36G A42U C49U it is 0.571.
For A40G G58A, the yeast fitness was 0.857.
The same measure for U16C C27U U64G: 0.536; for U3C C34G A65G: 0.757.
The same measure for G9C C29U A36U G63A G67A: no more than 0.5; for G25C U35C A42C C46A G48C C61A: no more than 0.5; for U3G C22A C24U U35G A45U G56A: no more than 0.5.
Take U2A C4U U8G C55G G68A: the yeast fitness is no more than 0.5.
In the case of G18C C60G A65G, the yeast fitness stood at 0.544.
The figure for A15G A36C C46A C66U is no more than 0.5; for C24G A45C A69U it is 0.611.
The same measure for C24G C27G A45C: no more than 0.5.
As to G9C C11G C24U C31U G67U, the yeast fitness is no more than 0.5.
The figure for A36C A37G G56C is no more than 0.5; for C22A G23A C33U C34G G67C A69C it is no more than 0.5.
For C22G C31A C49G G63C, the yeast fitness stood at 0.545.
On to U7A C29A G58A C61G, for which the yeast fitness amounted to 0.604.
A14C A21G C29A C34U A69U: the yeast fitness worked out at 0.638.
Regarding U2C C4G C27G U32A U35C C49A U59C, the yeast fitness is no more than 0.5.
On to G10C C27U G38A C46G, for which the yeast fitness worked out at 0.57.
In the case of C11U C49U G56C C62U, the yeast fitness was no more than 0.5.
On to A21U U35A A65C, for which the yeast fitness was no more than 0.5.
As to A40G A45G, the yeast fitness was determined as 0.849.
As for A20C C30U C66U, the yeast fitness was no more than 0.5.
C4A A15C A69C: the yeast fitness was no more than 0.5.
For the variant G25A C31U C66U, the yeast fitness was found to be 0.761.
In the case of U28A A45G C66U, the yeast fitness was 0.538.
The figure for G6C A37U C49U G56A A69U is no more than 0.5; for U3C G25A A42C it is no more than 0.5; for G56A C62U it is 0.967.
On to A69C A70C, for which the yeast fitness was 0.982.
Regarding G23C C33U A42G A43C U64A C66A A69C A70C, the yeast fitness was no more than 0.5.
For the variant C22U C30G G52A, the yeast fitness came out at 0.514.
The same measure for A14C A57U: 0.52; for C5A A14G C22G C62G: no more than 0.5.
For the variant U7G C66U, the yeast fitness came out at 0.893.
With C31G C55U U59A, the yeast fitness was determined as 0.559.
As to G23A C30U U35G A45U A57C, the yeast fitness is 0.533.
For the variant G52C A70U, the yeast fitness came out at 0.804.
Regarding G17A G18A A42C C55U G63C, the yeast fitness was no more than 0.5.
On to C5U A42U A69U, for which the yeast fitness is 0.728.
A15C A20C G39C: the yeast fitness is no more than 0.5.
On to G12A A43U C62U, for which the yeast fitness is 0.807.
For G6A C24U A57C G68U A69C, the yeast fitness is no more than 0.5.
The same measure for U8C C30U A37G: no more than 0.5; for C22U C27U A37G: 0.643; for U2G U7G U16C C34U: no more than 0.5.
As for C11G C29G A40G G41A C49A C62G, the yeast fitness was found to be 0.751.
Regarding G50A G52A, the yeast fitness worked out at 0.688.
On to C4A C11U C31G U53C U54G, for which the yeast fitness is no more than 0.5.
For the variant A14U A65U, the yeast fitness was found to be 0.639.
U7G G38C C60G: the yeast fitness was no more than 0.5.
Regarding C24G C31U G48A C49U, the yeast fitness is 0.785.
Consider A42C U59C, for which the yeast fitness turned out to be 0.901.
As to A14U A57U, the yeast fitness is no more than 0.5.
The same measure for A14C A40G C49U G58A: no more than 0.5.
Take U2G G12A C31G C33G A40U G52A C60G C62U: the yeast fitness is no more than 0.5.
With U3G C4A G12A C29A C30G C62A A69C, the yeast fitness was no more than 0.5.
Regarding G18C C66A A69U, the yeast fitness was no more than 0.5.
As to G6C C55G G68A, the yeast fitness is no more than 0.5.
For the variant A20C C30G C55A G67A, the yeast fitness is no more than 0.5.
The figure for U32C A45U C49G C55G G67C is no more than 0.5; for G63A A70G it is 0.804; for A45C U47G A57G it is 0.605.
As to U3G A36G, the yeast fitness was determined as 0.977.
As to G9C A15G G17A C27A C31G G50A, the yeast fitness is no more than 0.5.
G25C C62U: the yeast fitness is 0.999.
Consider G38C C60U G68C, for which the yeast fitness was no more than 0.5.
In the case of C24U C29A U32A C46G A57C, the yeast fitness was 0.5.
For U54C A69C, the yeast fitness came out at 0.965.
With C4G C34G A40G, the yeast fitness came out at 0.57.
For the variant A37G G68A, the yeast fitness stood at 0.88.
On to G6C C34G A45U G68C, for which the yeast fitness is no more than 0.5.
Regarding U3A G48A, the yeast fitness was 0.844.
For the variant C27G A43C C66A, the yeast fitness was no more than 0.5.
The figure for G9A A14G C61U A70G is no more than 0.5; for A21U C27U U53C it is no more than 0.5.
The figure for G9C U54G A70C is 0.545; for U13C A15G A43U it is 0.752; for A21G U28A C30U it is no more than 0.5.
The figure for G12A A42C C49A C61U is no more than 0.5.
Turning to U8G G18C C22U C29U C46A C55G, the yeast fitness came out at 0.574.
The same measure for C5U G56A U59G: 0.516; for G18A C31A G56C A65C: no more than 0.5.
The figure for G17A C22U A45G is no more than 0.5.
The figure for C11U A42G G48A is 0.678.
With U3C C4A A45G, the yeast fitness was determined as 0.531.
For A15C C55G A57C, the yeast fitness was no more than 0.5.
For the variant C24U A43U C55G, the yeast fitness was 0.588.
As for G10C G18A C66U, the yeast fitness was no more than 0.5.
Turning to U32C U54A A65G, the yeast fitness was no more than 0.5.
With U28A A57G C60A, the yeast fitness was found to be 0.569.
Take U13A A65G: the yeast fitness stood at 1.04.
With U13C U28C U47C C55A, the yeast fitness came to 0.545.
For G25C G58C, the yeast fitness stood at 1.
The figure for U3C G9C C11U C29G C30A U64G A69C is no more than 0.5; for U8C C27U C49U G52A C60A it is no more than 0.5; for G39C G63A it is 0.7.
Regarding C4U A15G G23C A37U A65U, the yeast fitness is 0.57.
As for C11U A42C A65G, the yeast fitness amounted to 0.658.
On to U8A C22U A36G A40C U47A, for which the yeast fitness was no more than 0.5.
With A14C C30G G68U, the yeast fitness turned out to be 0.567.
The figure for C4A G10C C11U C27U A45U C60G is no more than 0.5; for G25C A36C it is 0.718; for C4U A42C A45G C49U C66A it is no more than 0.5.
Consider U16A U19A C46U U64C, for which the yeast fitness came to 0.74.
The figure for U32A G41C C49G C55U is no more than 0.5.
On to C27G G56A A65G, for which the yeast fitness came to 0.535.
Consider C30U U35C A45U A57C, for which the yeast fitness was determined as 0.534.
The same measure for G9A C34G C55U G63A: no more than 0.5; for C27A A36G C46A G50A G51C: no more than 0.5.
Regarding A20U C31G C55G C60G C66U, the yeast fitness was no more than 0.5.
For the variant C11U U16A A36G A43G C62A, the yeast fitness is no more than 0.5.
For C22U C24U U47C, the yeast fitness is 0.705.
As to U19C C29U C34A, the yeast fitness is no more than 0.5.
As to C5G C49U, the yeast fitness was 0.815.
The same measure for C34G: 0.65; for U2A C5G C11G A20G: no more than 0.5.
With U3C G18A U53A U54G G63A, the yeast fitness was no more than 0.5.
On to G38C A43G C49G G51A C60U, for which the yeast fitness was no more than 0.5.
On to C4U C5A C60A C62U U64C G68A A69C, for which the yeast fitness was determined as 0.579.
G10C C49G A65G: the yeast fitness was determined as 0.55.
Turning to G12A C24U C34G, the yeast fitness is 0.696.
The figure for G10A A65U is 0.788; for G48A C62A it is 0.978.
Consider C4A A14G G23C A65G, for which the yeast fitness is no more than 0.5.
With C5G A15G C27G C30A, the yeast fitness was no more than 0.5.
On to G6A G41A A42C G50C A70G, for which the yeast fitness came out at 0.543.
Turning to C4G C11U A36G, the yeast fitness was 0.57.
As to A14U G17C A57G, the yeast fitness came to 0.505.
The same measure for A43G A57U G58A: 0.531.
As to A20C A37C G63A, the yeast fitness was no more than 0.5.
For C34G A37C G38A C66U, the yeast fitness is no more than 0.5.
As for C29G A42C, the yeast fitness came to 0.685.
C22A C31G G38C A43G: the yeast fitness was no more than 0.5.
Take C24A C27U C29G G44C G68C: the yeast fitness is no more than 0.5.
The figure for A43U G50A G68A is no more than 0.5; for U16G G39A C61G it is no more than 0.5.
C31A C33G A36U: the yeast fitness was determined as 0.676.
As for C22G C31U, the yeast fitness is 1.
As for A15G C34U C49A, the yeast fitness is 0.6.
For C22A C34G A37C, the yeast fitness was no more than 0.5.
G6A C33G C34G C61A: the yeast fitness was 0.548.
The figure for G23C G38C G52C G58A is no more than 0.5; for U16A C33U A36G G38C it is no more than 0.5.
On to U53A A65G, for which the yeast fitness was determined as 0.571.
For G25C A40U A42C C61A C66U, the yeast fitness is no more than 0.5.
Turning to C22A U47A G56A C60U, the yeast fitness is no more than 0.5.
On to G10C A14C A40C C60A G63A, for which the yeast fitness was no more than 0.5.
With G38C C55G G67A, the yeast fitness was no more than 0.5.
For A14U A42C C46A, the yeast fitness is no more than 0.5.
For the variant C22G A43U U64C, the yeast fitness was 0.611.
